In the library only some 2% were active in any assay of this set; here they are far more common.
CAL PDZ FP-1: untagged CAL PDZ binding inhibitors, primary screen, biochemical, fluorescence polarization, HTS. Golgi-associated PDZ and coiled-coil motif-containing protein (Homo sapiens), Q9HD26. purified CAL PDZ, TMR-peptide fluorescence polarization, 1 h. inhibition, % at 24.9 µM. 300,000 compounds, 0.92% hits;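 active means mean inhibition of at least 30% with at least half of replicates also reaching 30%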;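 further: 0% = DMSO neutral control and 100% = excess unlabeled competitor peptide PRC23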
dFosB activator: activators of delta FosB homodimer, primary screen, biochemical, fluorescence polarization, TAMRA-CDK5 oligo, single point. 340,000 compounds, 0.99% hits. activation, % at 25 µM. AID 493131, 2011. purified delta FosB; percent of positive-control signal above neutral wells. Protein FosB (Mus musculus), P13346;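 active means mean activation above about 17%, with every replicate also reaching it, limit read from the data, passing the limit was not always enough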
PKA-R2B act: activators of PKA-R2B holoenzyme, primary screen, biochemical, fluorescence polarization, Cy5-IP20, human. cAMP-dependent protein kinase catalytic subunit beta (Homo sapiens) + cAMP-dependent …. PKA-R2B holoenzyme dissociation; R2B truncated from residue 108, S112A mutant; 0% DMSO only, 100% 113 µM cGMP. activation, % at 11.4 µM. 340,000 compounds, 0.079% hits. AID 504700, 2011;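 active means activation above a cutoff set at the mean over all compounds plus 3 SD, cut at about 18% in these data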;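 further: higher means more holoenzyme dissociation and a rise in polarization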
NTR1 ag: agonists of human NTR1, primary screen, imaging, U2OS cells, beta-arrestin-GFP, high content. activation, % at 20 µM. Neurotensin receptor type 1 (Homo sapiens), P30989. 330,000 compounds, 0.17% hits. NTR1-U2OS beta-arrestin-GFP spot imaging, agonist mode;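 active means activation at or above 40% of the spot to cytoplasm intensity ratio, with at least 20 cells analyzed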;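 further: 0% = DMSO without peptide and 100% = 100 nM NTR1 peptide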
Target sequence (P30989 whole entry, looked up): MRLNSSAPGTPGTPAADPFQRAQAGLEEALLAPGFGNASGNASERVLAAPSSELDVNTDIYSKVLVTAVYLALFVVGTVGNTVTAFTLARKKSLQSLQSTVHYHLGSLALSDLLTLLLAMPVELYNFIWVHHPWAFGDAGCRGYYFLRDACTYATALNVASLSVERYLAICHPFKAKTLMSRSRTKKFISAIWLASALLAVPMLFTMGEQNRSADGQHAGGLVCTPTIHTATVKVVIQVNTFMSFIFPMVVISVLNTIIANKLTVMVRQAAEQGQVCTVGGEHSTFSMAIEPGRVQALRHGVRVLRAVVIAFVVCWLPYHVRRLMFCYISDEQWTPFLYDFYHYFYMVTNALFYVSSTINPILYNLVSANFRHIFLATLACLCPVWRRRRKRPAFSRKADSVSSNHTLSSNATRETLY
CAL PDZ FP-2: CAL PDZ peptide-binding inhibitors, primary screen, biochemical, fluorescence polarization, Cer-tagged CAL PDZ, HTS. purified CAL PDZ, TMR-peptide fluorescence polarization, 1 h. inhibition, % at 20 µM. 330,000 compounds, 0.02% hits. AID 504414, 2011;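 active means highest replicate inhibition of at least 40%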;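 further: plate controls were DMSO neutral control wells for no effect and unlabeled competitor peptide control wells for full effect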
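Material: tagged CAL PDZ domain; buffer or medium: 25 mM sodium phosphate pH 7.4, 150 mM NaCl, TCEP, IgG, Thesit; compound dosing: single point, 20 µM; schedule: 1 h incubation at room temperature before polarization reading; measured by: FP readout, S and P plane fluorescence; read-out basis: percent inhibition from loss of millipolarization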
PKA-R1A act: activators of PKA-R1A holoenzyme, primary screen, biochemical, fluorescence polarization, Cy5-IP20, bovine R1A, mouse PKAc | PKA-R1A dissociation; scaled: DMSO 0%, 113 µM cGMP 100% | activation, % at 11.4 µM | 340,000 compounds, 0.083% hits;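 active means percent activation above the mean of all tested compounds plus 3 SD, cut at about 19% in these data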;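 further: higher means more PKAc released from R1A so a rise in polarization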
Active calls of the source: *; / = no result shown; ! = a repeat was not active.

SMILES | CAL PDZ FP-1 | dFosB activator | PKA-R2B act | NTR1 ag | CAL PDZ FP-2 | PKA-R1A act
Cc1cccc(NS(=O)(=O)c2ccc(C)c(C(=O)NCC(c3cccs3)N(C)C)c2)c1 (centres undefined) | 5.5 | -11.7 | -5.7 | 0.8 | -1.8 | -10.7
NC(=O)/C(=C\c1ccncc1)c1cccc2ccccc12 | 73.9* | -1.2 | 1.1 | -0.5 | -0.7 | 12.7
CCc1ccc(NC(=S)NCc2cccnc2)cc1 | 4.8 | -4.5 | -6.0 | 0.5 | 0.7 | 5.0
COc1ccc(N(CC(=O)NCCSc2ccccn2)S(=O)(=O)c2ccc(C)cc2)cc1OC | -1.6 | -8.7 | 4.3 | 2.0 | 0.1 | 14.7
CCCNC(=O)C(=O)NCC1CCCN1CC (centres undefined) | 33.0* | 1.6 | 1.2 | -0.4 | 29.6 | -17.4
O=C(Nc1cccc2[nH]ncc12)c1ccc(F)cc1 | -3.7 | 4.9 | -3.1 | -2.1 | -0.6 | 18.7*
COc1ccc(NC(=O)C2=CC(c3ccc(OC)cc3)=NS(=O)(=O)N2C)cc1 | / | -2.6 | 6.5 | -2.0 | -1.3 | -6.4
COC(=O)C1(C)COP(=O)(NC23CC4CC(CC(C4)C2)C3)OC1 (centres undefined) | -0.3 | 2.8 | -1.8 | / | 0.3 | -0.5
CCOc1ccc2[nH]c3c(NCC(C)C)ncnc3c2c1 | 80.7* | 0.4 | -14.1 | 4.1 | -0.8 | -5.5
CCn1ccnc1CN(C)C(=O)C1CCC(=O)N(CCc2cccc(F)c2)C1 (centres undefined) | 1.7 | 2.9 | -2.0 | 2.5 | -1.1 | -3.4
CC(C)c1ccc(NC(=O)COC(=O)C2CC3C=CC2C3)cc1 (centres undefined) | -1.2 | -5.4 | -11.3 | 1.1 | 0.8 | -11.7
CN(C)c1ccc(/C=N/NC(=O)c2cc(-c3ccc4c(c3)OCO4)n[nH]2)cc1 | 1.7 | 7.5 | 10.1 | 2.6 | 2.7 | -0.8
O=C(NCCc1cn2cccnc2n1)C1CCC(=O)N(Cc2ccccc2F)C1 (centres undefined) | / | / | -15.7 | / | / | -4.0
COc1cc2c(cc1OC)CN(C(=S)Nc1ccccc1Cl)CC2 | 68.0* | -2.3 | 1.2 | 0.0 | / | 3.9
CCn1c(CCC(=O)N(C)CC(=O)Nc2cccc(F)c2)nc2cc(S(=O)(=O)N(C)C)ccc21 | -1.0 | -8.5 | -2.3 | -0.6 | -3.0 | -6.6
CCOC(=O)c1cc(-c2ccccc2C)nn1Cc1cc(C)no1 | -5.4 | -1.7 | 2.0 | 4.7 | -1.4 | -2.8
O=C(Nc1ccccc1)C(=O)c1c[nH]c2ccccc12 | -2.9 | 0.8 | 12.7 | 0.0 | -0.6 | -2.8
CC(=O)N1CCN(c2ccc(NCc3ccc(-c4cccc(Cl)c4)o3)cc2)CC1 | 1.0 | -3.9 | -0.9 | 3.8 | -1.8 | -2.4
O=C1C=CC(=O)N1c1ccc2c(c1)C(NC(=O)C(F)(F)F)c1ccccc1-2 (centres undefined) | / | 7.2 | -7.2 | / | -0.3 | 11.7
O=C1C=C(C#Cc2ccc(Oc3ccccc3)cc2)C[C@@H](c2ccc(F)cc2)C1 | / | / | 8.5 | / | / | -1.1
O=C(Nc1ccc(Cl)cc1)c1nc[nH]c1C(=O)NCCCCNC(=O)c1[nH]cnc1C(=O)Nc1ccc(Cl)cc1 | -2.4 | -9.5 | -2.7 | 4.3 | -0.3 | -14.8
N/N=C(\c1ccccc1)c1cc(Br)ccc1N | 47.4* | 1.1 | -11.4 | 1.8 | / | -6.5
Cc1cc(N2CCN(c3ccccc3)CC2)nc2ccccc12 | 62.1* | -6.7 | -3.0 | 4.2 | / | 10.8
CSc1ccc2c(c1)C(N1CCN(C)CC1)Cc1ccccc1S2 (centres undefined) | -3.0 | 19.0*! | 9.3 | 7.0 | -2.2 | 6.1
COc1ccccc1N(C)S(=O)(=O)c1ccc(C(=O)Nc2cccc(S(=O)(=O)N3CCOCC3)c2)cc1 | -4.1 | 7.1 | -7.2 | / | -0.5 | 0.9
SMILES | CAL PDZ FP-1 | dFosB activator | PKA-R2B act | NTR1 ag | CAL PDZ FP-2 | PKA-R1A act
COc1ccc(CCNC(=O)c2ccc3c(c2)SC2=NS(=O)(=O)CCN23)cc1 | -10.7 | -5.0 | -5.0 | -0.3 | -0.6 | -6.3
COc1ccc(C(N)=O)c(OCC(=O)Nc2cc(C)on2)c1 | 38.6* | 4.8 | 9.4 | -0.5 | 0.1 | -9.6
Cc1cccc(NC(=O)c2ccccc2SCc2ccc(F)cc2)n1 | 59.9* | -3.2 | 16.8 | -0.9 | -0.3 | 4.0
O=C(CN1C(=O)NC(c2ccc(F)cc2)C1=O)Nc1ccc2c(c1)OCCO2 (centres undefined) | -3.5 | 3.7 | -1.2 | -0.5 | -0.6 | -7.2
O=C(NC(=O)N1CCN(c2ccc([N+](=O)[O-])cn2)CC1)c1c(Cl)cccc1Cl | / | / | / | 0.1 | / | /
CC(C)(C)C(=O)OCc1ccc(C2=CC(=O)CC(C)(C)C2=O)cc1 | / | / | -5.4 | / | / | -3.5
NC(=O)Nc1ccc(C(=O)OCC(=O)N(Cc2ccccc2)C2CCS(=O)(=O)C2)cc1 (centres undefined) | 36.6* | -4.2 | -2.9 | 0.4 | -0.4 | -0.6
Cc1ccc2c(c1)CC1(CN2C)C(=O)OC2(CCCCC2)OC1=O | 78.1* | -5.1 | -2.1 | -0.1 | 0.3 | 1.2
CCc1ccc(NC(=O)CSC2=C(C#N)C(c3ccc4c(c3)OCO4)CC(=O)N2)cc1 (centres undefined) | -1.2 | -1.1 | -9.8 | 3.6 | -1.8 | -0.1
CN(C)c1ccc(/C=C/c2cc[n+]([O-])cc2)cc1 | / | / | / | 0.8 | / | /
COc1ccc(NC(=O)CSc2nnc(-c3ccoc3C)n2CCc2ccccc2)cc1 | 102.6* | -7.0 | -8.4 | 0.6 | / | 6.9
Cc1c(CCNC=O)cc(C)c2c3c(oc12)CCCC3 | -8.1 | -10.1 | -2.6 | / | -0.9 | 2.5
CC(C)[C@H](NC(=O)c1ccc(Br)cc1)C(=O)NC1CCCCC1 | 86.0* | 3.9 | -8.7 | 0.3 | 0.4 | -0.7
COc1ccc(-c2c(C#Cc3ccsc3)c3cc(-c4ccc5[nH]ccc5c4)ccc3n2C)cc1 | -2.9 | 17.2* | -9.6 | -0.8 | 0.9 | 7.7
COCCNC(=O)C(=O)NCC1OCCN1S(=O)(=O)c1ccc(F)cc1 (centres undefined) | 34.2* | -0.1 | 1.0 | 0.8 | -0.3 | 0.0
C#CCN1[C@@H]2CCN(C2)c2cc(Br)ccc2S1(=O)=O | 50.9* | -8.2 | -5.2 | / | -0.4 | 8.3
CCCCn1c(N)c(N(CCOC)C(=O)C2CCN(S(=O)(=O)c3ccccc3)CC2)c(=O)[nH]c1=O | / | 5.1 | -6.5 | -1.5 | -0.5 | -6.6

Screening data as filed in PubChem BioAssay.
